ChEMBL document CHEMBL1122046, “Quaternary heterocyclylamino beta-lactams: a generic alternative to the classical acylamino side chain” (1982)
Values after ≈ are worked out from the molar mass of the structure shown.

What was measured:
Format in all cases: functional
Escherichia coli = assay: MIC against aerobic organism Escherichia coli strain 2891
Summary of the method: (§1)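 Agar-dilution MIC in µg/mL against aerobic bacterial strains on tryptocase soy agar, with inoculum applied as spots. Most series used 10^5 cfu per spot, and a later series used 10^4 cfu per spot. In some tables, footnoted strains were instead tested on Mueller-Hinton or nutrient agar. β-Lactamase-producing strains are flagged.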

Klebsiella aerogenes = assay: Minimum inhibitory concentration against aerobic organism Enterobacter aerogenes strain 2906; summary of the method: as §1
Enterobacter cloacae = assay: Minimum inhibitory concentration against aerobic organism Enterobacter cloacae strain 2646; summary of the method: as §1
Klebsiella pneumoniae = assay: Minimum inhibitory concentration against aerobic organism Klebsiella pneumoniae strain 2882; summary of the method: as §1
Morganella morganii = assay: Minimum inhibitory concentration against aerobic organism Morganella morganii strain 2833; summary of the method: as §1
Pseudomonas aeruginosa = assay: Minimum inhibitory concentration against aerobic organism Pseudomonas aeruginosa strain 2835; summary of the method: as §1
Proteus mirabilis = assay: Minimum inhibitory concentration against aerobic organism Proteus mirabilis strain 2830; summary of the method: as §1
Proteus vulgaris = assay: Minimum inhibitory concentration against aerobic organism Proteus vulgaris strain 2829; summary of the method: as §1
[1] = Minimum inhibitory concentration against aerobic organism Salmonella schottmuelleri strain 2837; summary of the method: as §1
Serratia marcescens = assay: Minimum inhibitory concentration against aerobic organism Serratia marcescens strain 2852; summary of the method: as §1
Streptococcus pyogenes = assay: Minimum inhibitory concentration against aerobic organism Streptococcus pyogenes strain 3124; summary of the method: as §1
Staphylococcus aureus = assay: Minimum inhibitory concentration against aerobic organism Staphylococcus aureus strain 2868; details: Staphylococcus aureus; read-out: MIC; summary of the method: as §1
Enterococcus faecalis = assay: Minimum inhibitory concentration against aerobic organism Streptococcus faecalis strain 2864; summary of the method: as §1
Shigella = assay: Minimum inhibitory concentration against aerobic organism Shigella species strain 2880; summary of the method: as §1
[2] = Escherichia coli, read-out: MIC
[3] = Klebsiella aerogenes, read-out: MIC
[4] = Enterobacter cloacae, read-out: MIC
[5] = Klebsiella pneumoniae, read-out: MIC
[6] = Morganella morganii, read-out: MIC
[7] = Proteus mirabilis, read-out: MIC
[8] = Proteus vulgaris, read-out: MIC
[9] = Serratia marcescens, read-out: MIC
[10] = Streptococcus pyogenes, read-out: MIC

Structure (SMILES)	MIC (Escherichia coli; [2])	MIC (Klebsiella aerogenes; [3])	MIC (Enterobacter cloacae; [4])	MIC (Klebsiella pneumoniae; [5])	MIC (Morganella morganii; [6])	MIC (Pseudomonas aeruginosa)	MIC (Proteus mirabilis; [7])	MIC (Proteus vulgaris; [8])	MIC ([1]; Salmonella, read-out: MIC)	MIC (Serratia marcescens; [9])	MIC (Streptococcus pyogenes; [10])	MIC (Staphylococcus aureus)	MIC (Enterococcus faecalis)	MIC (Shigella; Shigella, read-out: MIC)	further results
CC1=C(C(=O)[O-])N2C(=O)[C@@H](Nc3cc[n+](Cc4ccccc4)cc3)[C@H]2SC1	4 µg/mL (≈ 10.5 µM)	128 µg/mL (≈ 336 µM)	64 µg/mL (≈ 168 µM)	32 µg/mL (≈ 83.9 µM)	> 128 µg/mL	> 128 µg/mL	> 128 µg/mL	> 128 µg/mL	0.5 µg/mL (≈ 1.31 µM)	> 128 µg/mL	0.06 µg/mL (≈ 0.157 µM)	64 µg/mL (≈ 168 µM)	128 µg/mL (≈ 336 µM)	2 µg/mL (≈ 5.24 µM)	
Cn1nnnc1SCC1=C(C(=O)[O-])N2C(=O)[C@@H](Nc3cc[n+](C)cc3)[C@H]2SC1 (stereo in doubt; 15b)						> 128 µg/mL						> 128 µg/mL	> 128 µg/mL		MIC (Escherichia coli): >128 µg/mL; MIC (Klebsiella aerogenes): 16 µg/mL (≈ 38.1 µM); MIC (Enterobacter cloacae): >128 µg/mL; MIC (Klebsiella pneumoniae): 64 µg/mL (≈ 153 µM); MIC (Morganella morganii): >128 µg/mL; MIC (Proteus mirabilis): >128 µg/mL; MIC (Proteus vulgaris): 4 µg/mL (≈ 9.54 µM); MIC [1]: >128 µg/mL; MIC (Serratia marcescens): 64 µg/mL (≈ 153 µM); MIC (Streptococcus pyogenes): 32 µg/mL (≈ 76.3 µM); MIC (Shigella): >128 µg/mL
Cn1nnnc1SCC1=C(C(=O)[O-])N2C(=O)[C@@H](Nc3cc[n+](Cc4ccco4)cc3)[C@H]2SC1	0.06 µg/mL (≈ 0.124 µM)	8 µg/mL (≈ 16.5 µM)	8 µg/mL (≈ 16.5 µM)	0.06 µg/mL (≈ 0.124 µM)	> 128 µg/mL	128 µg/mL (≈ 264 µM)	16 µg/mL (≈ 33 µM)	< 0.25 µg/mL	0.0075 µg/mL (≈ 0.0154 µM)	128 µg/mL (≈ 264 µM)	0.03 µg/mL (≈ 0.0618 µM)	2 µg/mL (≈ 4.12 µM)	128 µg/mL (≈ 264 µM)	0.0075 µg/mL (≈ 0.0154 µM)	
Cn1nnnc1SCC1=C(C(=O)[O-])N2C(=O)[C@@H](Nc3cc[n+](Cc4ccc(C#N)cc4)cc3)[C@H]2SC1	0.25 µg/mL (≈ 0.48 µM)	8 µg/mL (≈ 15.4 µM)	8 µg/mL (≈ 15.4 µM)	1 µg/mL (≈ 1.92 µM)	128 µg/mL (≈ 246 µM)	> 128 µg/mL	128 µg/mL (≈ 246 µM)	16 µg/mL (≈ 30.7 µM)	0.125 µg/mL (≈ 0.24 µM)	128 µg/mL (≈ 246 µM)	0.125 µg/mL (≈ 0.24 µM)	32 µg/mL (≈ 61.5 µM)	> 128 µg/mL	< 0.06 µg/mL	
CC(=O)OCC1=C(C(=O)[O-])N2C(=O)[C@@H](Nc3cc[n+](C)cc3)[C@H]2SC1	> 128 µg/mL	> 128 µg/mL	> 128 µg/mL	32 µg/mL (≈ 88.1 µM)	> 128 µg/mL	> 128 µg/mL	> 128 µg/mL	< 0.5 µg/mL	8 µg/mL (≈ 22 µM)	> 128 µg/mL	2 µg/mL (≈ 5.5 µM)	64 µg/mL (≈ 176 µM)	> 128 µg/mL	64 µg/mL (≈ 176 µM)	
Cn1nnnc1SCC1=C(C(=O)[O-])N2C(=O)C(Nc3ccc(Cl)c[n+]3C)C2SC1 (stereo unspecified)	2 µg/mL (≈ 4.41 µM)	> 128 µg/mL	> 128 µg/mL	64 µg/mL (≈ 141 µM)	> 128 µg/mL	> 128 µg/mL	> 128 µg/mL	1 µg/mL (≈ 2.2 µM)	4 µg/mL (≈ 8.81 µM)	> 128 µg/mL	32 µg/mL (≈ 70.5 µM)	> 128 µg/mL	> 128 µg/mL	8 µg/mL (≈ 17.6 µM)	
Cc1c[n+](C)ccc1N[C@@H]1C(=O)N2C(C(=O)[O-])=C(CSc3nnnn3C)CS[C@H]12	8 µg/mL (≈ 18.5 µM)	8 µg/mL (≈ 18.5 µM)	16 µg/mL (≈ 36.9 µM)	16 µg/mL (≈ 36.9 µM)	16 µg/mL (≈ 36.9 µM)	> 128 µg/mL	16 µg/mL (≈ 36.9 µM)	1 µg/mL (≈ 2.31 µM)	128 µg/mL (≈ 295 µM)	> 128 µg/mL	32 µg/mL (≈ 73.8 µM)	> 128 µg/mL	> 128 µg/mL	16 µg/mL (≈ 36.9 µM)	
Cn1nnnc1SCC1=C(C(=O)[O-])N2C(=O)[C@@H](Nc3cc[n+](COCC(F)(F)F)cc3)[C@H]2SC1	< 0.06 µg/mL	4 µg/mL (≈ 7.73 µM)	< 0.06 µg/mL	1 µg/mL (≈ 1.93 µM)	> 128 µg/mL	> 128 µg/mL	> 128 µg/mL	4 µg/mL (≈ 7.73 µM)	< 0.06 µg/mL	128 µg/mL (≈ 247 µM)	< 0.06 µg/mL	4 µg/mL (≈ 7.73 µM)	> 128 µg/mL	< 0.06 µg/mL	
Cc1ccccc1-[n+]1ccc(N[C@@H]2C(=O)N3C(C(=O)[O-])=C(CSc4nnnn4C)CS[C@H]23)cc1	2 µg/mL (≈ 4.04 µM)	> 128 µg/mL	> 128 µg/mL	128 µg/mL (≈ 258 µM)	> 128 µg/mL	> 128 µg/mL	> 128 µg/mL	2 µg/mL (≈ 4.04 µM)	2 µg/mL (≈ 4.04 µM)	> 128 µg/mL	0.25 µg/mL (≈ 0.504 µM)	32 µg/mL (≈ 64.6 µM)	> 128 µg/mL	1 µg/mL (≈ 2.02 µM)	
